According to ChEMBL document CHEMBL4177759 (J Med Chem, 2018):
Each block holds one compound with its values, some of them ahead of it.

Legend:
[1] = Solubility of the compound in 0.01 M PBS after 24 hrs by shake flask method; type: physicochemical; conditions: buffer
[2] = Chemical stability of the compound in 0.01 M PBS at 10 uM after 60 mins by LC-MS/MS method; type: physicochemical; conditions: buffer, 1 h
Method in brief: (§1)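 Prodrug from 10 mM DMSO stock spiked to 10 µM final in preheated PBS at 37 °C; aliquots taken over 60 min, quenched with cold acetonitrile containing losartan internal standard, diluted with water, and intact prodrug measured by LC-MS/MS.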

[3] = Chemical stability of the compound in 0.01 M PBS assessed as parent compound remaining at 10 uM after 60 mins by LC-MS/MS method; type: physicochemical; conditions: read-out: Stability; method in brief: as §1
[4] = Prodrug conversion in mouse jejunum homogenate assessed as mebendazole formation by measuring remaining parent drug at 10 uM measured at 60 mins by LC-MS/MS method; type: ADME, tissue-based; conditions: in vitro, 1 h
Method in brief: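 Washed mouse jejunum diluted 10-fold in 0.1 M potassium phosphate buffer, probe-sonicated; homogenate spiked with 10 µM prodrug; triplicate aliquots at 0 and 60 min quenched with ice-cold acetonitrile plus losartan; prodrug remaining by LC-MS/MS peak-area ratio to internal standard.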

[5] = Prodrug conversion in mouse liver microsomes assessed as mebendazole formation by measuring remaining parent drug at 10 uM measured at 60 mins by LC-MS/MS method; type: ADME, microsome; conditions: 1 h
Method in brief: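 Mouse liver microsomes (0.5 mg/mL) with 10 µM prodrug in 100 mM potassium phosphate, pH 7.4, reaction started by adding microsomes; triplicate samples at 0 and 60 min quenched with ice-cold acetonitrile containing losartan; prodrug disappearance by LC-MS/MS.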

[6] = Prodrug conversion in naive mouse plasma assessed as mebendazole formation by measuring remaining parent drug at 10 uM measured at 60 mins by LC-MS/MS method; type: ADME, cell-free; conditions: 1 h
Method in brief: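 Prodrug spiked at 10 µM into 1 mL naive mouse plasma, incubated on orbital shaker at 37 °C; triplicate aliquots at 0 and 60 min quenched with ice-cold acetonitrile plus losartan internal standard; remaining prodrug by LC-MS/MS.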

[7] = Prodrug conversion in CD1 mouse plasma assessed as mebendazole formation at 30 mg/kg mebendazole equivalent administered single dose via oral gavage measured at 60 mins by LC-MS/MS method; type: ADME, organism-based; conditions: in vivo, 1 h
[8] = mouse, in vivo, po, 30 mg/kg, 0.5 h
[9] = Plasma concentration in CD1 mouse at 30 mg/kg administered single dose via oral gavage measured at 60 mins by LC-MS/MS method; type: ADME, organism-based
[10] = Cmax in CD1 mouse at 1.5 mg/kg, iv at 5 mins by LC-MS/MS method; type: ADME, organism-based; set-up: dose 1.5 mg/kg, route intravenous; conditions: in vivo
Method in brief: (§2)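 Male CD-1 mice (25–30 g) received single IV dose 1.5 mg/kg MBZ-C dissolved just before dosing in 1% DMSO, 10% Cremophor EL, 89% saline; sacrificed by CO2 at set times; plasma extracted with acetonitrile containing losartan internal standard and MBZ measured by LC-MS/MS against naive-matrix calibration (0.001-50 nmol/g).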

[11] = Half life in CD1 mouse at 1.5 mg/kg, iv by LC-MS/MS method; type: ADME, organism-based; conditions: in vivo; method in brief: as §2
[12] = Cmax in Beagle dog at 0.3 mg/kg, iv at 5 mins by LC-MS/MS method; type: ADME, organism-based, Canis lupus familiaris; set-up: dose 0.3 mg/kg, route intravenous; conditions: in vivo
Method in brief: (§3)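 Male beagle dogs (n=2) given single IV bolus of MBZ-C at 0.3 mg/kg in co-solvent vehicle (1% DMSO, 10% Cremophor EL). Jugular vein blood (~1 mL) by direct puncture at set times into sodium heparin tubes, kept on wet ice, spun 3,000 × g 5 min 4 °C, plasma stored -80 °C; MBZ quantified by LC-MS/MS.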

[13] = Half life in Beagle dog at 0.3 mg/kg, iv by LC-MS/MS method; type: ADME, organism-based, Canis lupus familiaris; conditions: in vivo; method in brief: as §3
[14] = Tmax in CD1 mouse at 1.5 mg/kg, iv by LC-MS/MS method; type: ADME, organism-based; conditions: in vivo; method in brief: as §2
[15] = Tmax in Beagle dog at 0.3 mg/kg, iv by LC-MS/MS method; type: ADME, organism-based, Canis lupus familiaris; conditions: in vivo; method in brief: as §3
[16] = AUC (0 to t) in CD1 mouse at 1.5 mg/kg, iv by LC-MS/MS method; type: ADME, organism-based; conditions: in vivo; method in brief: as §2
[17] = AUC (0 to t) in Beagle dog at 0.3 mg/kg, iv by LC-MS/MS method; type: ADME, organism-based, Canis lupus familiaris; conditions: in vivo; method in brief: as §3
[18] = Clearance in CD1 mouse at 1.5 mg/kg, iv by LC-MS/MS method; type: ADME, organism-based; conditions: in vivo; method in brief: as §2
[19] = Clearance in Beagle dog at 0.3 mg/kg, iv by LC-MS/MS method; type: ADME, organism-based, Canis lupus familiaris; conditions: in vivo; method in brief: as §3
[20] = Volume of distribution in CD1 mouse at 1.5 mg/kg, iv by LC-MS/MS method; type: ADME, organism-based; conditions: in vivo; method in brief: as §2
[21] = Volume of distribution in Beagle dog at 0.3 mg/kg, iv by LC-MS/MS method; type: ADME, organism-based, Canis lupus familiaris; conditions: in vivo; method in brief: as §3
[22] = Cmax in CD1 mouse plasma at 30 mg/kg administered via oral gavage at 60 mins by LC-MS/MS method; type: ADME, organism-based; set-up: dose 30 mg/kg, route oral
Method in brief: (§4)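 Male CD-1 mice dosed once by oral gavage, 30 mg/kg MBZ equivalent, formulated just before dosing in 5% ethanol, 5% polysorbate 80, 90% water; plasma and brain collected at set times after CO2 euthanasia; MBZ by LC-MS/MS; AUC0-t by log-linear trapezoidal rule; brain/plasma ratio as ratio of mean AUC0-t values.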

[23] = Tmax in CD1 mouse plasma at 30 mg/kg administered via oral gavage by LC-MS/MS method; type: ADME, organism-based; method in brief: as §4
[24] = AUC (0 to t) in CD1 mouse plasma at 30 mg/kg administered via oral gavage by LC-MS/MS method; type: ADME, organism-based; method in brief: as §4
[25] = Oral bioavailability in CD1 mouse plasma at 30 mg/kg administered via gavage by LC-MS/MS method; type: ADME, organism-based
[26] = Cmax in CD1 mouse brain at 30 mg/kg administered via oral gavage at 60 mins by LC-MS/MS method; type: ADME, organism-based; set-up: dose 30 mg/kg, route oral; conditions: in vivo, 1 h; method in brief: as §4
[27] = Tmax in CD1 mouse brain at 30 mg/kg administered via oral gavage by LC-MS/MS method; type: ADME, organism-based; method in brief: as §4
[28] = AUC (0 to t) in CD1 mouse brain at 30 mg/kg administered via oral gavage by LC-MS/MS method; type: ADME, organism-based; conditions: in vivo; method in brief: as §4
[29] = Ratio of drug level in brain to plasma in CD1 mouse at 30 mg/kg administered via oral gavage by LC-MS/MS method; type: ADME, organism-based; conditions: brain and plasma, read-out: BPR; method in brief: as §4
[30] = Cmax in Beagle dog at […], po measured at 2 hrs by LC-MS/MS method; type: ADME, organism-based, Canis lupus familiaris; set-up: dose 2.5 mg/kg, route oral; conditions: in vivo
[31] = Tmax in Beagle dog at […], po by LC-MS/MS method; type: ADME, organism-based, Canis lupus familiaris; conditions: in vivo
[32] = AUC (0 to t) in Beagle dog at […], po by LC-MS/MS method; type: ADME, organism-based, Canis lupus familiaris; conditions: in vivo
[33] = Oral bioavailability in Beagle dog at […] by LC-MS/MS method; type: ADME, organism-based, Canis lupus familiaris; conditions: in vivo
[34] = Oral bioavailability in human at 1.7 ug; type: ADME, organism-based; conditions: in vivo
[35] = Oral bioavailability in human at 1.18 ug; type: ADME, organism-based; conditions: in vivo

- solubility [1]: Soluble
- Stability [2]: Stable
SMILES: COC(=O)Nc1nc2cc(C(=O)c3ccccc3)ccc2n1COC(=O)OC(C)C

- Stability [4]: 1%
- Stability [5]: 14%
- Stability [6]: 73%
- Stability [2]: Stable
- Drug metabolism [7]: 10.35 nmol/mL
- Cmax [8]: 12.2 µM
SMILES: COC(=O)Nc1nc2cc(C(=O)c3ccccc3)ccc2n1COP(=O)(O)OCOC(=O)OC(C)C

- Stability [4]: 35%
- Stability [5]: 100%
- Stability [6]: 62%
- solubility [1]: Soluble
- Stability [2]: Stable
- Drug metabolism [7]: 8.53 nmol/mL
SMILES: COC(=O)Nc1nc2cc(C(=O)c3ccccc3)ccc2n1COP(=O)(O)O

- Stability [4]: 30%
- Stability [5]: 24%
- Stability [6]: 78%
- solubility [1]: Soluble
- Stability [2]: Stable
SMILES: COC(=O)Nc1nc2cc(C(=O)c3ccccc3)ccc2n1COC(=O)CCC(=O)O

Continued, compound first:

SMILES: COC(=O)Nc1nc2cc(C(=O)c3ccccc3)ccc2n1COC(=O)CC[C@H](N)C(=O)O
- solubility [1]: Soluble
- remaining at 1 h, 10 µM [3]: 0%

SMILES: COC(=O)Nc1nc2ccc(C(=O)c3ccccc3)cc2[nH]1 [MEBENDAZOLE]
- Stability [4]: 100%
- Stability [5]: 100%
- Stability [6]: 100%
- concentration at 1 h [9]: 2.86 µM
- Cmax [10]: 5.3 µM
- half-life [11]: 43.8 min
- Cmax [12]: 2.2 µM
- half-life [13]: 43.2 min
- Tmax [14]: 4.98 min
- Tmax [15]: 4.98 min
- AUC(0-t) [16]: 2.7 µM·h
- AUC(0-t) [17]: 0.9 µM·h
- clearance [18]: 27.4 mL/min/kg
- clearance [19]: 22.2 mL/min/kg
- Vd [20]: 1.4 L/kg
- Vd [21]: 1.3 L/kg
- Cmax [22]: 5.1 µM
- Tmax [23]: 60 min
- AUC(0-t) [24]: 12.9 µM·h
- bioavailability [25]: 24%
- Cmax [26]: 5.1 nmol/g
- Tmax [27]: 60 min
- AUCt [28]: 13.1 nmol·h/g
- Kp [29]: 1
- Cmax at 2 h [30]: 0.2 µM
- Tmax [31]: 120 min
- AUC(0-t) [32]: 0.8 µM·h
- bioavailability [33]: 11%
- bioavailability [34]: 17%
- bioavailability [35]: 22%

SMILES: COC(=O)Nc1nc2cc(C(=O)c3ccccc3)ccc2n1COC(=O)OC[C@H]1OC(O)[C@H](O)[C@@H](O)[C@@H]1O (some centres not stated)
- Stability [4]: 4%
- Stability [5]: 27%
- Stability [6]: 18%
- solubility [1]: Soluble
- Stability [2]: Stable

SMILES: COC(=O)Nc1nc2cc(C(=O)c3ccccc3)ccc2n1COC(=O)CNC(=O)[C@H](CC(C)C)NC(C)=O
- Stability [4]: 18%
- Stability [5]: 29%
- Stability [6]: 0%
- solubility [1]: Soluble
- Stability [2]: Stable
- Drug metabolism [7]: 8.72 nmol/mL
